Screening data (PubChem BioAssay)
Rin1-Abl PPI inh = blocks binding of human Rin1 to Abl. inhibition, % at 7.35 µM. AID 588664. hit rate 0.4% among 360,000. TR-FRET Rin1/Abl binding, biochemical. P00519+Q13671; in the data active = inhibition above about 5%, passing the limit was not always enough
Target sequence (P00519 whole entry, looked up): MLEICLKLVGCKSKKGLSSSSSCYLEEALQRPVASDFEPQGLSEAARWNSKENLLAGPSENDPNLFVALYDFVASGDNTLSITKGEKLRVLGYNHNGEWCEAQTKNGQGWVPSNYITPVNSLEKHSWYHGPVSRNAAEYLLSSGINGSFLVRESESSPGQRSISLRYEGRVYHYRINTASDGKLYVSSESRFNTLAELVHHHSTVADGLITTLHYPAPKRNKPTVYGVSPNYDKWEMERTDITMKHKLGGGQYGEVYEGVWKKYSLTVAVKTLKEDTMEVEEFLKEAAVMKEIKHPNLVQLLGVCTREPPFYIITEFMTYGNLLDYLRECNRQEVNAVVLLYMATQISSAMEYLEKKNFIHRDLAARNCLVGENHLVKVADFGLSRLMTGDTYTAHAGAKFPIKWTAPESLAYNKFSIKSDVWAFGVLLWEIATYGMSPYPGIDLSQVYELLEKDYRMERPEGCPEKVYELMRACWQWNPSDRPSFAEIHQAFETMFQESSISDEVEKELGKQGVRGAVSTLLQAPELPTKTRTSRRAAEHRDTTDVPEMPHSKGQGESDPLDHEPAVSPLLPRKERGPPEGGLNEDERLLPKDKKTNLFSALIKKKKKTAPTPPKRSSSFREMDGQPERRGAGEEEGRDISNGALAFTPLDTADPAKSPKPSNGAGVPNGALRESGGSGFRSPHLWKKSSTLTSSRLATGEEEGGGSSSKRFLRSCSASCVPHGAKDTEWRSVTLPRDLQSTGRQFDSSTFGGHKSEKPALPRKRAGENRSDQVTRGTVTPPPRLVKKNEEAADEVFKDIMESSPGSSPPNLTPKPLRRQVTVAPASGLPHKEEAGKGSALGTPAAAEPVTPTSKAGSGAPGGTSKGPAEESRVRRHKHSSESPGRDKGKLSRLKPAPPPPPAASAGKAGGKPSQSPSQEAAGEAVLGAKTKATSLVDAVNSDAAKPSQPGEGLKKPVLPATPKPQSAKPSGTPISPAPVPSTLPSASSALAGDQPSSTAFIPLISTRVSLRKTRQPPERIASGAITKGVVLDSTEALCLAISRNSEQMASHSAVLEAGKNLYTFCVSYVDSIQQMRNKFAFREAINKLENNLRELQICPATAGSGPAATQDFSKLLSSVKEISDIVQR
Target sequence (Q13671 whole entry, looked up): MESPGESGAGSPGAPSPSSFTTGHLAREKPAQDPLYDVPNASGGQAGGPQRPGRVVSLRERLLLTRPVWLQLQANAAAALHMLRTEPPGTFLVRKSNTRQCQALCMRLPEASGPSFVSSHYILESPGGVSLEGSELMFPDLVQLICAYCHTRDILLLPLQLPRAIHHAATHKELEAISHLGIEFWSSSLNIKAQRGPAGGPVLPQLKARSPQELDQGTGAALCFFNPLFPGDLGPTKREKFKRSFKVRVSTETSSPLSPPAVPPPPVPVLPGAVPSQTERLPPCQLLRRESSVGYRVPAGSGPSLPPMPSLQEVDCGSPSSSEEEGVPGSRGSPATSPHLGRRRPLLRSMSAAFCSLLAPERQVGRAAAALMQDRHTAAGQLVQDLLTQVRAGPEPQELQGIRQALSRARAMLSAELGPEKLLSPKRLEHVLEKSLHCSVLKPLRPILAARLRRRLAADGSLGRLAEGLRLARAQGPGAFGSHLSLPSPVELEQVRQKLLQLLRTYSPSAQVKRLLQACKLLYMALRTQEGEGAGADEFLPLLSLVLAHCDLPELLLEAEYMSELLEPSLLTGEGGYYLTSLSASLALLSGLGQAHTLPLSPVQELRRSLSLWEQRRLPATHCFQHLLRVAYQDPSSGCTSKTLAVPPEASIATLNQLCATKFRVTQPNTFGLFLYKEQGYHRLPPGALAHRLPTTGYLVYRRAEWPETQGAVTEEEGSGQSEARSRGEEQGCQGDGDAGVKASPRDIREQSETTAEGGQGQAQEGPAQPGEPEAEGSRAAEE
Tb MetRS inh = Trypanosoma brucei MetRS inhibition; purified T. brucei MetRS, ATP depletion, Kinase-Glo luminescence; inhibition, % at 11.9 µM; hit rate 0.4% among 360,000; AID 624268;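 active = inhibition above a per-plate cutoff of the control wells' mean inhibition plus 3 SD, cut at about 5.5% in these data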;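 also: 0% = DMSO wells median and 100% = median of wells with control inhibitor compound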
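Test system: purified T. brucei MetRS enzyme. Also added: ATP, methionine and E. coli bulk tRNA substrates. Compound: 11.9 µM single point. Schedule: 15 min enzyme-compound preincubation, 2 h reaction, 10 min detection, 25 °C. Signal: luciferase luminescence of residual ATP, Kinase-Glo. Evaluation: percent inhibition versus plate control medians. Controls: DMSO wells, low control.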
SKN-1 block = inhibitors of C. elegans SKN-1 | AID 624304 | hit rate 0.49% among 360,000 | inhibition, % at 21.8 µM | C. elegans VP596 Pgst-4::GFP/RFP ratio, acrylamide-induced, 24 h;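 active = interference check ratio from 0.5 to 1.5 plus GFP to RFP signal ratio inhibition reaching or exceeding a fixed threshold, cut at about 30% in these data, passing the limit was not always enough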
MT1-MMP act inh = MT1-MMP (human) activation inhibition; P50281; HT1080 RFP-PRO-GFP cells, GFP/RFP ratio fluorescence, overnight; percent of plate control window, DMSO zero; GFP/RFP ratio change, % at 20 µM; hit rate 0.061% among 360,000; AID 651647;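 active = GFP/RFP ratio change of at least 30% with cell ATP level not reduced by more than half and red fluorescence within 50% of control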
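Material – HT1080 RFP-PRO-GFP cells · Control set – DMSO wells and RFP-L50D-GFP cells · Incubation – overnight cell settling, then overnight compound exposure, 37 °C, 5% CO2 · Compound dosing – single-point 20 µM compound, 1% DMSO · Read-out – GFP/RFP fluorescence ratio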
Arrestin-AP2 inh = inhibitors of human beta-arrestin and AP2 interaction. FITC-arrestin peptide / GST-AP2 beads, flow cytometry; AP2 beta2 appendage carries R879A mutation. inhibition, % at 10 µM. hit rate 0.31% among 340,000;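 active = inhibition above a set limit, near 3 SD of compounds lacking own fluorescence, cut at about 54% in these data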;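 also: plate controls were DMSO wells for no effect and 5 µM unlabelled arrestin peptide for full effect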
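Material – AP2 appendage R879A on GSH beads · Buffer or medium – PBS with 0.05% Tween 20 and 0.1% BSA · Probe or stimulus – fluorescein-tagged arrestin peptide at 50 nM final · Incubation – compound with beads 12 min RT, then probe 1 h RT · Detection – high-throughput flow cytometry of beads, ex 488, em 535 nm · Evaluation – percent response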
Tb MetRS conf = Trypanosoma brucei MetRS inhibition confirmed; shares compounds with Tb MetRS inh; T. brucei MetRS enzyme, luminescence (ATP depletion); inhibition, % at 11.9 µM; hit rate 93% among 1,400; AID 624412; in the data active = inhibition above about 7%
Jurkat tox = Jurkat T cell cytotoxicity for MetRS hits. hit rate 12% among 1,400. shares compounds with Tb MetRS inh. inhibition, % at 8.3 µM. Jurkat cells viability, ATP luminescence; in the data active = inhibition above about 15%;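 also: 0% = vehicle and 100% = reference inhibitor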
Tb MetRS inh FP = inhibits T. brucei methionyl tRNA synthetase in orthogonal FP test | shares compounds with Tb MetRS inh | purified T. brucei MetRS, fluorescence polarization | inhibition, % at 11.9 µM | hit rate 44% among 1,400; in the data active = inhibition above about 17%;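 also: 0% = vehicle wells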
* marks the source's active call; other numbers are inactive results; nt = no result given. This is a sample that favours compounds with a hit; in the whole collection about 1.6% have one here.

SMILES	Rin1-Abl PPI inh	Tb MetRS inh	SKN-1 block	MT1-MMP act inh	Arrestin-AP2 inh	Tb MetRS conf	Jurkat tox	Tb MetRS inh FP
COc1ccc(-c2ccc(C(=O)NCCN(C)C)c3occc23)c(C)c1	-3.2	-0.2	17.3	4.8	nt	nt	nt	nt
O=C1CC(N(CCc2ccccc2)C(=S)Nc2ccccc2)C(=O)N1c1ccc(F)cc1 (stereo not given)	0.9	22.9*	0.5	2.9	43.8	32.3*	1.2	8.8
Cc1cccc(C)c1-n1nnnc1-c1nc2cc(Br)ccc2[nH]c1=O	nt	3.6	3.5	3.5	nt	nt	nt	nt
N#CC(C#N)=NNc1ccc2cn[nH]c2c1	2.0	9.9*	-2.5	-4.6	nt	23.7*	30.5*	54.0*
c1ccc(SCc2nc3ccccc3s2)nc1	-1.0	-1.5	30.6	-3.3	12.2	nt	nt	nt
O=C(COc1ccccc1[N+](=O)[O-])N/N=C/c1ccc(O)c([N+](=O)[O-])c1	0.3	-0.8	-0.6	3.1	15.1	nt	nt	nt
O=C1N(c2ccccc2)c2ccccc2[C@]12C[C@H](O)CO2	nt	-0.4	3.7	7.1	nt	nt	nt	nt
C[N+](C)(C)CCNC(=O)c1ccccc1	nt	0.1	-7.1	2.4	nt	nt	nt	nt
COc1ccc(NS(=O)(=O)c2cccc(C(=O)OCC(=O)c3c(N)n(C)c(=O)n(C)c3=O)c2)cc1	4.9	0.6	11.3	-0.3	-13.8	nt	nt	nt
CCCCN(C(=O)COC(=O)c1sccc1C)c1c(N)n(CCC)c(=O)[nH]c1=O	-1.6	0.0	-7.2	0.2	nt	nt	nt	nt
COc1ccccc1Cc1c(-c2ccc(Cl)cc2)nc2ccc(Br)cn12	-19.6	0.1	11.2	-5.3	nt	nt	nt	nt
N#CC1=C(N)Oc2cc(N)ccc2C1c1cccc(Br)c1 (stereo not given)	0.9	34.1*	14.4	10.0	6.4	1.7	75.5*	9.6
COc1ccc(OCCC(=O)OCC(=O)Nc2ccc(Br)cc2)cc1	-0.5	16.6*	7.7	-0.4	9.6	17.8*	3.4	11.5
COc1ccccc1N1CCN(C(=O)C(=O)c2c(C)[nH]c3ccccc23)CC1	0.7	6.6*	-0.1	2.0	12.0	19.3*	1.3	3.8
O=C(NC1CCCCC1)C1c2ccccc2OCC(=O)N1CCc1ccccc1 (stereo not given)	nt	-0.3	7.9	5.4	nt	nt	nt	nt
O=C(Cn1cnc(S(=O)(=O)N2CCCC2)c1)Nc1cccc(Br)c1	-2.9	14.4*	-8.8	0.9	5.5	36.2*	1.0	15.2
CC1(c2nnc(-c3ccc(Cl)cc3)o2)CC(c2ccc([N+](=O)[O-])cc2)=NO1 (stereo not given)	-1.2	-0.1	-1.6	2.2	-14.0	nt	nt	nt
O=C(CN1CCN(c2ccccc2F)CC1)c1c[nH]c2ccc(F)cc12	3.1	10.7*	-33.5	21.9	15.0	17.4*	-10.3	2.3
O=C(Nc1cccc2ncccc12)c1ccc(Br)c([N+](=O)[O-])c1	0.6	31.0*	-2.8	0.1	-7.4	56.4*	21.6*	35.2*
CC1(C)NC(=O)N(CCCOc2ccc(Br)cc2Cl)C1=O	0.9	10.7*	18.9	4.3	8.8	24.3*	-6.6	104.3*
Cc1cccc(CN2CCc3c([nH]c4ccccc34)C2)c1	0.3	5.8*	-0.4	1.8	24.1	14.9*	12.6	6.8
Nc1cc(C(=O)OCC(=O)NCc2ccc(F)cc2)ccc1Cl	1.1	43.0*	-2.5	1.6	2.3	62.6*	-3.9	33.8*
CC(=O)c1cccc(-c2ccnc3c2CC(C(=O)NCc2cccs2)O3)c1 (stereo not given)	3.1	-0.6	24.6	14.0	nt	nt	nt	nt
Cc1nc(C)c(-c2ccccc2)c(=O)[nH]1	-0.8	-0.5	3.6	1.8	-7.6	nt	nt	nt
O=C(NC1CCCCC1)N(CCO)Cc1cc2cc3c(cc2[nH]c1=O)OCCO3	4.6	-0.1	12.6	4.5	8.3	nt	nt	nt
CSc1cccc(NC(=O)Cn2cnc(S(=O)(=O)N3CCCC3)c2)c1	0.8	8.6*	-6.0	4.2	39.4	19.5*	4.0	4.2
COc1ccc(Cc2nnc(NC(=O)Nc3ccccc3)s2)cc1OC	0.4	7.0*	7.8	0.0	-10.4	20.6*	5.7	14.8
